# Rows were chosen to be rich in hits. Some 2.2% of all compounds tested hit in one or more screens of this group.
# IMP-1 inhibitor – IMP-1 metallo-beta-lactamase inhibitors, primary screen, biochemical, epi-absorbance readout, Pseudomonas aeruginosa enzyme. 290,000 tested, 0.45% active. metallo-beta-lactamase IMP-1 (Pseudomonas aeruginosa). purified IMP-1, nitrocefin hydrolysis, epi-absorbance fluorescence. AID 1556, 2009. inhibition, % at 5.6 µM;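 active means inhibition above the mean plus 3 SD of all compounds in the same screening run, cut at about 4.5% in these data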
#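 Assay system: purified IMP-1; Quantity: IMP-1 0.2 nM before substrate addition; Medium: HEPES buffer pH 7.1 with ZnSO4 and Brij 35; Incubation: 15 min enzyme–compound preincubation, then 25 min nitrocefin reaction, 25 °C; Signal: fluorescence quenching readout, ex 480/em 530 nm; Controls: DMSO with and without IMP-1; Repeats: singlicate testing.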
# PvdQ acylase – P. aeruginosa PvdQ acylase inhibitors, primary screen, biochemical, fluorescence, plate reader and imaging, single point; 340,000 tested, 0.063% active; purified PvdQ acylase; inhibition, % at 10 µM; in the data active means inhibition above about 30%, passing the limit was not always enough
# VIM-2 inhibitor – VIM-2 metallo-beta-lactamase inhibitors, primary screen, biochemical, epi-absorbance readout, Pseudomonas aeruginosa enzyme. 290,000 tested, 0.89% active. purified VIM-2, nitrocefin hydrolysis, epi-absorbance fluorescence. inhibition, % at 5.6 µM. AID 1527, 2009;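 active means inhibition above the mean of all tested compounds plus 3 SD, cutoff set per screening run, cut at about 7.5% in these data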;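 further: red hydrolysis product quenches plate fluorescence so inhibitors raise well fluorescence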
# PHOSPHO1 block – PubChem AID 1565; 290,000 tested, 1.1% active; recombinant PHOSPHO1, absorbance phosphatase assay; inhibition, % at 13.3 µM; in the data active means inhibition above about 60%
# Target sequence (Q8TCT1 whole entry, looked up): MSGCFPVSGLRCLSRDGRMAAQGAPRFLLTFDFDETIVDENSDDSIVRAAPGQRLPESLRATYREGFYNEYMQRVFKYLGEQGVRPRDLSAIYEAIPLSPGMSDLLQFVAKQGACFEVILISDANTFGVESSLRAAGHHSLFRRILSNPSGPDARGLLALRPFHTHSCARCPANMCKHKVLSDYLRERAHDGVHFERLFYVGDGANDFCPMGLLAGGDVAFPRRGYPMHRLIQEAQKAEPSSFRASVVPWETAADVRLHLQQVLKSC
# CR mimetic SO – reduction of superoxide in aged yeast, primary screen, HTS; AID 2690, 2010; 330,000 tested, 0.18% active; S. cerevisiae aged cells, superoxide DHE fluorescence; stronger effect = lower value; superoxide response (% of plate mean), % at 10 µM;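 active means superoxide response under a set limit, about three screen SD below normal, cut at about 65% in these data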;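 further: yeast aged for seven days with compound at 30 °C before DHE staining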
# Numbers stand for hits; n = inactive; x = not tested or not shown.
SMILES,IMP-1 inhibitor,PvdQ acylase,VIM-2 inhibitor,PHOSPHO1 block,CR mimetic SO
Cc1cc(C=C2C(=O)N(C)C(=S)N(C)C2=O)c(C)n1C1CCCCC1,n,n,n,64.7,n
O=P(O)(O)Cc1c(Cl)cccc1Cl,n,n,11.9,n,n
CCOc1ccccc1C1SCC(=O)Nc2c1c(=O)[nH]n2C(CC)CC (stereo unspecified),n,n,10.7,n,n
CC1(C)OC(c2ccccc2)=C/C(=C/C=C2C(=O)NC(=O)NC2=O)O1,4.6,n,n,n,n
Oc1ccccc1Cl,x,n,x,x,n
C[C@]12CC[C@H](N)CC1=CCC1C2CC[C@@]2(C)C1CC[C@@H]2O (stereo partly specified),x,n,x,x,n
Cc1cc(=O)oc2cc(OCC(=O)N3CCN(Cc4ccccc4)CC3)ccc12,x,n,x,x,n
O=P(O)(O)Cc1ccccc1OP(=O)(c1ccccc1)c1ccccc1,n,n,9.9,n,n
Cc1c(C=C2C(=O)N(C)C(=S)N(C)C2=O)c2ccccc2n1CC(=O)NCC1CCCO1 (stereo unspecified),19.3,n,n,n,n
CCN(CCCl)c1cc(CN(C)C)cc(NC(=O)c2ccc(C(=O)Nc3cc(CN(C)C)cc(N(CC)CCCl)c3)cc2)c1,x,n,x,x,x
CCOC(=O)c1c(/N=C/c2c(O)n(-c3ccc(F)cc3)c(=S)[nH]c2=O)sc2c1CCCC2,n,n,n,n,n
Nc1c2c(nc3sc4c(c13)CCCC4)CCCC2,n,n,12.2,n,n
COc1ccc2c(c1O)-c1c(OC)c(OC)cc3c1[C@H](C2)N(C)CC3,x,n,x,x,n
COC(=O)C1=C(C(=O)OC)SC2(S1)C(C(=O)OC)=C(C(=O)OC)Sc1c2ssc1=O,x,n,x,x,x
COC(=O)C1C=C2c3cccc4[nH]cc(c34)CC2N(C)C1 (stereo unspecified),6.8,x,n,n,x
Cc1cc(N2CCCCC2)ccc1C=C1C(=O)N(C)C(=S)N(C)C1=O,7.4,n,n,n,n
CC(=O)OC(C)(C)/C=C/C(=O)[C@](C)(O)C1[C@H](O)C[C@@]2(C)C3CC=C4C(C[C@H](O)C(=O)C4(C)C)[C@]3(C)C(=O)C[C@]12C (stereo partly specified),x,n,x,x,n
O=C(O)CCC(=O)NCCC1=c2ccccc2=N/C1=C\c1c(O)n(Cc2ccc(F)cc2)c(=S)[nH]c1=O,n,n,n,97.3,n
CN(C)c1ccc2c(c1)N=C(c1ccco1)OP2(=S)N1CCOCC1 (stereo unspecified),n,n,n,89.7,n
Cc1ccc(NC(=O)N2CC2)cc1NC(=O)N1CC1,x,n,x,x,x
CCCN1CCc2cccc3c2[C@H]1Cc1ccc(O)c(O)c1-3,x,n,x,x,33.0
O=C(NC1CN2CCC1CC2)c1cc(Cl)c([N+](=O)[O-])c2nc[nH]c12 (stereo unspecified),n,n,10.4,n,n
C[C@]12CC[C@@H]3c4ccc(O)c(O)c4CC[C@H]3[C@@H]1CC[C@@H]2O,13.6,n,n,n,n
CCOC(=O)c1c(-n2c(C)cc(/C=C3\C(=O)NC(=O)N(C)C3=O)c2C)sc2c1CCCC2,n,n,n,n,n
O=S(=O)(NC1CN2CCC1CC2)c1ccc(Cl)cc1 (stereo unspecified),n,n,n,n,n
SMILES,IMP-1 inhibitor,PvdQ acylase,VIM-2 inhibitor,PHOSPHO1 block,CR mimetic SO
COC1/C=C/C=C(\C)Cc2cc(O)c(Cl)c(c2)N(C)C(=O)CC(OC(=O)C(C)C)C2(C)OC2C(C)C2CC1(O)NC(=O)O2 (stereo unspecified),x,n,x,x,x
Cc1cc(/C=C2\C(=O)NC(=O)N(c3ccc(Cl)cc3)C2=O)c(C)n1-c1sc2c(c1C#N)CCCC2,5.3,n,n,n,n
CN1C(=O)/C(=C/c2ccc(Cl)s2)C(=O)NC1=S,9.7,n,n,n,n
CC1([N+](=O)[O-])COP(=O)(NC2CC2)OC1 (stereo unspecified),x,n,x,x,x
COc1ccc(C(C)=O)cc1CC(C(=O)c1ccc(Br)cc1)N(C)C (stereo unspecified),6.0,n,n,n,n
Nc1ccnn1C1CCNCC1,25.0,n,n,n,n
C[C@]12CC[C@H]3[C@@H](CCC4=CC(=O)CC[C@@H]43)[C@@H]1CC[C@@H]2O,x,n,x,x,n
CCOc1cc2c(cc1OCC)-n1cccc1C(c1ccc(C(C)C)cc1)NC2 (stereo unspecified),n,n,n,n,n
CC(C)(C)C(=O)O[C@H]1CC[C@@]2(C)C(=CC(=O)C3C2CC[C@]2(C)C(=O)[C@@H](F)CC32)C1 (stereo partly specified),x,n,x,x,n
O=c1[nH]c(=S)n(Cc2ccco2)c(O)c1C=NCc1cccs1,n,n,n,95.4,n
CN1C(=O)/C(=C\c2ccc(N3CCCCCC3)cc2)C(=O)NC1=S,n,n,n,n,n
CN1CCC(n2nccc2N)CC1,n,n,n,n,n
NP(=O)(Oc1ccc(Cl)cc1)Oc1ccc(Cl)cc1,7.7,n,n,n,n
CCOC(=O)c1cnc(SCc2ccc(Cl)c(Cl)c2)nc1N1CC1,x,n,x,x,x
CC(=O)O[C@H]1C[C@@H]2OC3C=C(C)CCC3(C)[C@@]1(C)[C@@]21CO1 (stereo partly specified),x,n,x,x,x
CCCN(CC1CC1)CC(O)c1ccccc1 (stereo unspecified),n,n,n,x,n
Cc1nc2c(=O)n(C)c(=O)nc-2n(C)n1,n,n,n,67.7,n
CCCc1nc2ccccc2c(=O)n1-c1ccc(O)cc1,n,n,n,63.2,n
CC1=CC(C)CC(C)OC(=O)CC(c2ccc(O)cc2)NC(=O)C(Cc2c(Br)[nH]c3ccccc23)N(C)C(=O)C(C)NC(=O)C(C)C1 (stereo unspecified),x,n,x,x,x
CCOC(=O)c1ccc(NC(=O)c2c(O)[nH]c(=O)[nH]c2=O)cc1,77.5,n,58.8,n,n
Cc1cccc(NC(=O)N2CCCC2)c1,n,n,n,61.8,n
COc1ccc(-c2csc(NC(=O)COC(=O)Cc3ccccc3)n2)cc1OC,n,x,n,n,n
CCOC(=O)c1c(/N=C/c2c(O)n(-c3ccccc3F)c(=S)[nH]c2=O)sc2c1CCCC2,n,n,n,94.1,n
Cc1ccc(C)c(Cn2c(C(=O)O)c(C=O)c3ccccc32)c1,n,n,n,n,n
O=C1C(=O)c2cccc3cccc1c23,5.1,n,n,n,n
Cc1cc(OC(C)C(=O)NCc2cccnc2)c2c3c(c(=O)oc2c1)CCC3 (stereo unspecified),n,n,8.4,n,n
COc1cc2c(cc1OC)C13CCN4C=C5CCOC6CC(=O)N2C1C6C5CC43 (stereo unspecified),x,n,x,x,x
Cc1cc(=O)oc2cc(OCC(=O)N3CCN(Cc4ccc5c(c4)OCO5)CC3)ccc12,n,n,9.7,n,n
Cc1c(CCN)ccc2c1[nH]c1ccccc12,n,n,n,n,65.3

# Bioassay records as filed in PubChem.
